Test results from article PMC6118327 (Biochimica et biophysica acta. Biomembranes, 2017).

Molecular target: T1, mUCP3 (Mus musculus, UniProt P56501)
T1 sequence (P56501 1-308): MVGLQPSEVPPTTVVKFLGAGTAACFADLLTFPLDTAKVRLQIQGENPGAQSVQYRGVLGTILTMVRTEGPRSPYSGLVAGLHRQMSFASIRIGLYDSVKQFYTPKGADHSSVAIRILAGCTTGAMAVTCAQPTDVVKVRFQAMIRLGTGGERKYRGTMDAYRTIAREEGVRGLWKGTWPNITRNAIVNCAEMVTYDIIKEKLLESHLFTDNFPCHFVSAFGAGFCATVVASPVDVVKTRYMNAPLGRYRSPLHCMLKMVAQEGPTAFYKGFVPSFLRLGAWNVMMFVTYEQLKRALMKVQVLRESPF
Type: biochemical
Conditions: extraction of FA from the membrane
Procedure, shortened: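 Recombinant mouse protein reconstituted into DOPC/DOPE/CL (45:45:10) liposomes. Bilayers formed at 1.5 mg/ml lipid, 6 μg protein/mg lipid, AA 10 or 15 mol%. Run in 50 mM Na₂SO₄/10 mM MES/10 mM Tris/0.6 mM EGTA, pH 7.35, 32°C. I/V recorded −50 to +50 mV, including with 2 mM ATP. G from linear fit at 0 mV gives relative conductance. IC50 and maximum inhibition come from a four-parameter logistic fit. AA-dependence tested at 1 mM ATP, 2 mM ADP, 5 mM AMP. Mean ± SD, ≥3 experiments.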

OC[C@H]1O[C@@H]2O[C@H]3[C@H](O)[C@@H](O)[C@@H](O[C@H]4[C@H](O)[C@@H](O)[C@@H](O[C@H]5[C@H](O)[C@@H](O)[C@@H](O[C@H]6[C@H](O)[C@@H](O)[C@@H](O[C@H]7[C@H](O)[C@@H](O)[C@@H](O[C@H]1[C@H](O)[C@H]2O)O[C@@H]7CO)O[C@@H]6CO)O[C@@H]5CO)O[C@@H]4CO)O[C@@H]3CO [α-cyclodextrin, alpha-cyclodextrin]
membrane total conductance after addition of α-cyclodextrin: decrease of membrane total conductance
